According to ChEMBL document CHEMBL3046179, “Study on the anthraquinones separated from the cultivation of Trichoderma harzianum strain Th-R16 and their biological activity” (J Agric Food Chem, 2009):
pIC50: −log10 of the molar value. Where a name gives a salt, the structure may show the parent alone.

Columns and labels:
Botrytis cinerea [1] = experiment: Antifungal activity against Botryotinia fuckeliana assessed as growth inhibition at 500 ug/mL after 4 days; format: functional; conditions: 96 h, read-out: GI
In short: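 Mycelial plug of B. cinerea was placed at the centre of PDA dishes containing test sample at 25 to 500 μg/mL. Colony diameter (mm) was read after 4 days, in triplicate.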

Rhizoctonia solani [2] = experiment: Antifungal activity against Rhizoctonia solani assessed as growth inhibition at 500 ug/mL after 2 days; format: functional; conditions: 48 h, read-out: GI
In short: (§1)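 Rhizoctonia solani plugs were set centrally on PDA dishes holding test sample at 25 to 500 μg/mL. Mycelial diameter (mm) was measured after 2 days, in triplicate.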

Escherichia coli [3] = experiment: Antibacterial activity against Escherichia coli using 50 uL of compound solution from 500 ug/mL stock solution after 24 hr by agar disk diffusion method; format: functional
In short: (§2)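 Agar disk diffusion. Plates were spread with 1 mL culture containing 1 × 10^7 CFU: S. aureus and E. coli on tryptic soy agar, B. cereus and P. aeruginosa on nutrient agar. Each 8 mm filter-paper disc was blotted with 50 μL of a 500 μg/mL sample. Kanamycin sulfate 50 μg/mL discs were the positive control. Plates ran 24 h at 37 °C, and inhibition-zone diameter was measured in triplicate.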

Pseudomonas aeruginosa [4] = experiment: Antibacterial activity against Pseudomonas aeruginosa using 50 uL of compound solution from 500 ug/mL stock solution after 24 hr by agar disk diffusion method; format: functional; in short: as §2
Staphylococcus aureus [5] = experiment: Antibacterial activity against Staphylococcus aureus after 24 hr by agar disk diffusion method; format: functional, organism-based; in short: as §2
Rhizoctonia solani [6] = experiment: Antifungal activity against Rhizoctonia solani assessed as inhibition of mycelium growth after 2 days; format: functional, organism-based; in short: as §1
Staphylococcus aureus [7] = experiment: Antibacterial activity against Staphylococcus aureus using 50 uL of compound solution from 500 ug/mL stock solution after 24 hr by agar disk diffusion method; format: functional; in short: as §2
Bacillus cereus [8] = experiment: Antibacterial activity against Bacillus cereus using 50 uL of compound solution from 500 ug/mL stock solution after 24 hr by agar disk diffusion method; format: functional; in short: as §2
Botrytis cinerea [9] = experiment: Antifungal activity against Botryotinia fuckeliana as inhibition of mycelium growth after 4 days; format: functional, organism-based
In short: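 Mycelial plugs of the pathogen placed at the centre of PDA Petri dishes holding 10 mL of test sample at 25 to 500 μg/mL. Mycelial diameter (mm) measured after 4 days for B. cinerea. Run in triplicate.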

Bacillus cereus [10] = experiment: Antibacterial activity against Bacillus cereus at 50 ug/mL after 24 hr by agar disk diffusion method; format: functional; conditions: read-out: DIZ
Pseudomonas aeruginosa [11] = experiment: Antibacterial activity against Pseudomonas aeruginosa at 50 ug/mL after 24 hr by agar disk diffusion method; format: functional; conditions: read-out: DIZ
Escherichia coli [12] = experiment: Antibacterial activity against Escherichia coli at 50 ug/mL after 24 hr by agar disk diffusion method; format: functional; conditions: read-out: DIZ
Staphylococcus aureus [13] = experiment: Antibacterial activity against Staphylococcus aureus at 50 ug/mL after 24 hr by agar disk diffusion method; format: functional; conditions: read-out: DIZ

SMILES	inhibition of growth at 500 µg/mL (Botrytis cinerea [1])	inhibition of growth at 500 µg/mL (Rhizoctonia solani [2])	diameter of the inhibition zone (DIZ) (Escherichia coli [3])	diameter of the inhibition zone (DIZ) (Pseudomonas aeruginosa [4])	pIC50 (Staphylococcus aureus [5])	growth inhibition (GI) (Rhizoctonia solani [6])	diameter of the inhibition zone (DIZ) (Staphylococcus aureus [7])	diameter of the inhibition zone (DIZ) (Bacillus cereus [8])	growth inhibition (GI) (Botrytis cinerea [9])	zone of inhibition at 50 µg/mL (Bacillus cereus [10])	zone of inhibition at 50 µg/mL (Pseudomonas aeruginosa [11])	zone of inhibition at 50 µg/mL (Escherichia coli [12])	zone of inhibition at 50 µg/mL (Staphylococcus aureus [13])
O=C1c2cc(CO)cc(O)c2C(=O)c2cccc(O)c21	53.7%	25.4%	<10 mm	<10 mm	3.93	Dose-dependent effect	17.67 mm	10.66 mm	–	–	–	–	–
O=C1c2ccc(O)cc2C(=O)c2c(O)cc(CO)cc21	92.8%	67.3%	<10 mm	<10 mm	3.66	–	14.33 mm	<10 mm	Dose-dependent effect	–	–	–	–
Cc1cc(O)c2c(c1)C(=O)c1cccc(O)c1C2=O [CHRYSOPHANOL]	22.5%	21.2%	<10 mm	<10 mm	–	–	<10 mm	<10 mm	–	–	–	–	–
Cc1cc(O)c2c(c1)C(=O)c1cc(O)cc(O)c1C2=O [EMODIN]	51.7%	39%	<10 mm	<10 mm	4.33	–	11 mm	10 mm	Dose-dependent effect	–	–	–	–
NC[C@H]1O[C@H](O[C@H]2[C@H](O)[C@@H](O[C@H]3O[C@H](CO)[C@@H](O)[C@H](N)[C@H]3O)[C@H](N)C[C@@H]2N)[C@H](O)[C@@H](O)[C@@H]1O [KANAMYCIN SULFATE]	–	–	–	–	–	–	–	–	–	15 mm	13 mm	12 mm	13 mm
O=C1c2ccccc2C(=O)c2c(O)cc(CO)cc21 [OMEGA-HYDROXYPACHYBASIN]	47.3%	41.5%	<10 mm	<10 mm	3.91	–	20 mm	11 mm	–	–	–	–	–
Cc1cc(O)c2c(c1)C(=O)c1ccccc1C2=O [PACHYBASIN]	6%	13.9%	<10 mm	<10 mm	–	–	10.33 mm	<10 mm	–	–	–	–	–
